The results in this text go back to ChEMBL document CHEMBL4028864 (J Med Chem, 2017).

For test [1], the system named is HL-60. As to the kind of experiment: Antiproliferative activity against human HL60 cells at 4 uM after 36 hrs by PrestoBlue dye based assay relative to control. The format is functional.
Test [2] deals with HEL 92.1.7. Put plainly: cells. The format is functional, cell-based. Particulars: Homo sapiens, HEL 92.1.7, 36 h.
The subject of test [3] is KMS-12-BM. Put plainly: cells. The format is functional, cell-based. Conditions: Homo sapiens, 48 h.
For test [4], the system named is HL-60. As to the kind of experiment: Antiproliferative activity against human HL60 cells. The format is functional, cell-based.
The nature of test [5]: cells. Type of test: ADME, cell-based. Conditions: Homo sapiens, AC10, 24 h.
The test system of test [6] is Jurkat. Put plainly: cells. Type of test: functional, cell-based. Conditions: Homo sapiens.
Test [7] relates to OPM-2. Put plainly: Antiproliferative activity against human OPM2 cells assessed as cell viability at 10 uM after 48 hrs by CellTiter-Glo luminescent assay relative to control. The format is functional. A general note: ATP-based viability assays read luminescence as a measure of living cells.
In test [8] the test system is MV4-11. As to the kind of experiment: Antiproliferative activity against human MV4-11 cells assessed as cell viability at 10 uM after 48 hrs by CellTiter-Glo luminescent assay relative to control. The format is functional.
In test [9] the test system is KMS-12-BM. As to the kind of experiment: Antiproliferative activity against human KMS-12-BM cells assessed as cell viability at 10 uM after 48 hrs by CellTiter-Glo luminescent assay relative to control. Type of test: functional.
Test [10] deals with MOLM-14. As to the kind of experiment: Antiproliferative activity against human MOLM14 cells assessed as cell viability at 10 uM after 48 hrs by CellTiter-Glo luminescent assay relative to control. The format is functional.
Test [11] addresses T1, Tyrosine-protein kinase JAK2 (Homo sapiens, UniProt O60674). Put plainly: Binding affinity to N-terminal His tagged human recombinant JAK2 (1014 to 1132 residues) expressed in Escherichia coli after 300 mins by LC/MS analysis. Conditions: read-out: Kd(app). Summed up: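 JAK2 in Tris/glycerol/urea storage buffer was exchanged into sodium phosphate/NaCl pH 7.5 and immobilized on periodate-oxidized diol silica (Schiff base, NaBH3CN, 116 h, 4 °C), then packed into a 35 × 0.5 mm column. Compounds were run at 10 μM final (50 μM for one analyte) in 20 mM ammonium acetate pH 6.8 at 20 μL/min. Detection was by SIM [M+H]+, with DMSO as void marker. Retention time was taken from the EIC peak apex, n = 3, with runs up to 300 min.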

For test [12], the system named is MCF7. Put plainly: cells. The format is functional, cell-based. Conditions: Homo sapiens, MCF7, 72 h.
The target of test [13] is T2, Protein deacetylase HDAC6 (Homo sapiens, UniProt Q9UBN7).
T2 sequence (Q9UBN7 whole entry): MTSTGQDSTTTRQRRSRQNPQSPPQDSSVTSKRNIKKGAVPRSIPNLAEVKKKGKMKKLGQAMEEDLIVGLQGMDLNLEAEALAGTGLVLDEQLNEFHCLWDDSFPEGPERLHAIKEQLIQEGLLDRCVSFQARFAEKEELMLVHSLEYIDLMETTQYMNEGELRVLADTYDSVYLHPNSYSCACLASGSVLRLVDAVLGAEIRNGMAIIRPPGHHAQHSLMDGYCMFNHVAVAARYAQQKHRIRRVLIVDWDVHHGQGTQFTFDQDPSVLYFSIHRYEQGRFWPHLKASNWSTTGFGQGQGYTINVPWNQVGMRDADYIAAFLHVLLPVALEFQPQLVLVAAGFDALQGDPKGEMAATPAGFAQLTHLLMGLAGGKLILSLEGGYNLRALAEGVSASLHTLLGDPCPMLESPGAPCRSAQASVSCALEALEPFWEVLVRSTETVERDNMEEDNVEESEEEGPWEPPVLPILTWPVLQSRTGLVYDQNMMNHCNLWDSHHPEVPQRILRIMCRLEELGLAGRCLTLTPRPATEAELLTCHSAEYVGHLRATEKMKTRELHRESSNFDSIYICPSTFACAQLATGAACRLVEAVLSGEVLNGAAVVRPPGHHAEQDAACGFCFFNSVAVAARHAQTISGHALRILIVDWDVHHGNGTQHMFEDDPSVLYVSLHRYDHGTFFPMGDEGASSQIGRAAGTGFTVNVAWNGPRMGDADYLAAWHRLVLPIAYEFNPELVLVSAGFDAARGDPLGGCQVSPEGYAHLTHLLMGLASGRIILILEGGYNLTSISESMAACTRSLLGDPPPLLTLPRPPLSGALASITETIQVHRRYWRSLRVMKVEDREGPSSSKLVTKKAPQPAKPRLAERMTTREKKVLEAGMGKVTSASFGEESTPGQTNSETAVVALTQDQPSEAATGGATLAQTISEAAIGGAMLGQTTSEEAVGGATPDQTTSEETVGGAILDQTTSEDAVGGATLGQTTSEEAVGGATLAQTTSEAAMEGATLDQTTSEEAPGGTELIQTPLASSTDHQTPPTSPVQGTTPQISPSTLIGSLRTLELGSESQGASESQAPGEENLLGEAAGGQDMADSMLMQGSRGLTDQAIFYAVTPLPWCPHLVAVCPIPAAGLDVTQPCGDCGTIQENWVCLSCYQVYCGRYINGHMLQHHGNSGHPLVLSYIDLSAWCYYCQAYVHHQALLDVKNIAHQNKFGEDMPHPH
Put plainly: Inhibition of N-terminal GST tagged human HDAC6 (1 to 1215 residues) expressed in baculovirus infected insect cells using RHKKAc as substrate in presence of ATP.

In test [14] the target is Histone deacetylase 1 (Homo sapiens, UniProt Q13547). Put plainly: Inhibition of C-terminal FLAG His tagged full length human recombinant HDAC1 (1 to 482 residues) expressed in baculovirus infected sf21 cells using RHKKAc as substrate in presence of ATP.
Sequence of Histone deacetylase 1 (Q13547 whole entry, the tested form may be a part): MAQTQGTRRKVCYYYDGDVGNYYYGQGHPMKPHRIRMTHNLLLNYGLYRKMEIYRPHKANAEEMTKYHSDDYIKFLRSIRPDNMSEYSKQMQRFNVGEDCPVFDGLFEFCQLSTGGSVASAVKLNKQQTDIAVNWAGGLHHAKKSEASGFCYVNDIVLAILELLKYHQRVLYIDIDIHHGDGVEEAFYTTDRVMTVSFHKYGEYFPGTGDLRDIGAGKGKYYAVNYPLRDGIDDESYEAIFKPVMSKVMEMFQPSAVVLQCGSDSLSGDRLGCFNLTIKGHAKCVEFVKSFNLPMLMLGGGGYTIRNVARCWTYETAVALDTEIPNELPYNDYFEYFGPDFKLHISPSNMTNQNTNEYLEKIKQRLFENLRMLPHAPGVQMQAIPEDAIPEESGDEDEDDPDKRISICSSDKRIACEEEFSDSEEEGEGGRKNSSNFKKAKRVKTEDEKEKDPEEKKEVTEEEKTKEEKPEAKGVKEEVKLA
Test [15] concerns MDA-MB-231. Put plainly: cells. Type of test: functional, cell-based. Particulars: Homo sapiens, MDA-MB-231, 72 h.
The subject of test [16] is HCT-116. Put plainly: Antiproliferative activity against human HCT116 cells after 72 hrs by MTT assay. The format is functional, cell-based. Conditions: HCT-116, 72 h. Background: Tetrazolium dyes change colour on reduction, which living cells bring about.
Test [17] has as its system PC-3. Put plainly: cells. Type of test: functional, cell-based. Conditions: Homo sapiens, PC-3, 72 h.
The target of test [18] is T1, Tyrosine-protein kinase JAK2. Put plainly: Inhibition of human JAK2 using poly[Glu:Tyr] as substrate in presence of [gamma-33P]-ATP.
Test [19] concerns the target Histone deacetylase 3/Nuclear receptor corepressor 2 (HDAC3/NCoR2) (Homo sapiens, UniProt O15379). Put plainly: Inhibition of human recombinant HDAC3 (1 to 428 residues)/N-terminal GST-tagged NCOR2 (395 to 489 residues) expressed in Baculovirus infected insect cells in presence of ATP. Summed up: (§1)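 HDAC enzyme inhibition was run by a contract laboratory.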
Test [20] deals with Histone deacetylase 5 (Homo sapiens, UniProt Q9UQL6). As to the kind of experiment: Inhibition of C-terminal His tagged human recombinant HDAC5 (657 to 1123 residues) expressed in Baculovirus infected insect cells in presence of ATP. Summed up: as §1
Sequence of Histone deacetylase 5 (Q9UQL6 whole entry, the tested form may be a part): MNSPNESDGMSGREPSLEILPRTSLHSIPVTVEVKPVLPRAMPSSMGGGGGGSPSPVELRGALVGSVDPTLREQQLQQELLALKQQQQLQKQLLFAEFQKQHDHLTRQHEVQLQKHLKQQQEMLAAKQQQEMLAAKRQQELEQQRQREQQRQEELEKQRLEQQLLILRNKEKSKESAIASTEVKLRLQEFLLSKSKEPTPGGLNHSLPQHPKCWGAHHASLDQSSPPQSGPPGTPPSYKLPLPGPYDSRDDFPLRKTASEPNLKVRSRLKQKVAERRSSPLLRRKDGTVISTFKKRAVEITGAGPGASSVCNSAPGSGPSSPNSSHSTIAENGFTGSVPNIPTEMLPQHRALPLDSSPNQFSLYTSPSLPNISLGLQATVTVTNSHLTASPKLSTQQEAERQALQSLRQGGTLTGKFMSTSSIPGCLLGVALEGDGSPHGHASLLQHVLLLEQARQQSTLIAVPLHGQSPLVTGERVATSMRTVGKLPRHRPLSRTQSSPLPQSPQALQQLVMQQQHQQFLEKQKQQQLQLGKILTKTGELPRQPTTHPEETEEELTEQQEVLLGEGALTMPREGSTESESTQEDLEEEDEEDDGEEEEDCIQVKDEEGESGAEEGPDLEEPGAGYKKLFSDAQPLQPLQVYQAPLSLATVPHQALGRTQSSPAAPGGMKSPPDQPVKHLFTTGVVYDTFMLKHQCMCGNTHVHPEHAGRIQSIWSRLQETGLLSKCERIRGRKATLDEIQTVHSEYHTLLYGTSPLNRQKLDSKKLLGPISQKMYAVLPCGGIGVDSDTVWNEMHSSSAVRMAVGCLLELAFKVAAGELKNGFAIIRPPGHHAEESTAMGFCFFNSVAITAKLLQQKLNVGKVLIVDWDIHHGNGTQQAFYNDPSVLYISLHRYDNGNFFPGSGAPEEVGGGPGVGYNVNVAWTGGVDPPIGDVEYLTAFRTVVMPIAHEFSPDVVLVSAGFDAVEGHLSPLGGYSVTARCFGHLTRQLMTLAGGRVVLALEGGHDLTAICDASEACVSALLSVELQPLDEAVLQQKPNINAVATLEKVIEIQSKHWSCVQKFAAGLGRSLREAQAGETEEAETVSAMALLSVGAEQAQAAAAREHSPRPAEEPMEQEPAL
For test [21], the target named is Histone deacetylase 7 (Homo sapiens) (UniProt Q8WUI4). As to the kind of experiment: Inhibition of N-terminal GST tagged human recombinant HDAC7 (518 to 991 residues) expressed in Baculovirus infected insect cells at 10 uM in presence of ATP relative to control. Summed up: as §1
Test [22] has as its target Histone deacetylase 4 (Homo sapiens) (UniProt P56524). As to the kind of experiment: Inhibition of N-terminal GST tagged/C-terminal His tagged human recombinant HDAC4 (627 to 1084 residues) expressed in Baculovirus infected insect cells in presence of ATP. Conditions: concentration not given here. Summed up:
as §1

In test [23] the target is Histone deacetylase 11 (Homo sapiens) (UniProt Q96DB2). Put plainly: Inhibition of C-terminal His tagged human recombinant HDAC11 (1 to 347 residues) expressed in Baculovirus infected insect cells at 10 uM in presence of ATP relative to control. Summed up: as §1
Sequence of Histone deacetylase 11 (Homo sapiens) (Q96DB2 whole entry, the tested form may be a part): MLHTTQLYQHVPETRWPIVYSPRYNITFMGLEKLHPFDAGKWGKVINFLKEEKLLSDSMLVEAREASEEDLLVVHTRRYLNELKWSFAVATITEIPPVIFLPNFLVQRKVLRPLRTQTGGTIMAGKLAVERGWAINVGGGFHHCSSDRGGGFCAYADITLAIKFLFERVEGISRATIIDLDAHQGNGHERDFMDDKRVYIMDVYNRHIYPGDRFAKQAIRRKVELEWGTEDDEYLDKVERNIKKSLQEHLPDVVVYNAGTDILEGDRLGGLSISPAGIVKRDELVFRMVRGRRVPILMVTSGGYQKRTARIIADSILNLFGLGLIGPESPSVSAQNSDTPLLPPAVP
The target in test [24] is Non-receptor tyrosine-protein kinase TYK2 (Homo sapiens, UniProt P29597). As to the kind of experiment: Inhibition of human TYK2 using KKSRGDYMTMQIG as substrate in presence of [gamma-33P]-ATP. In short, it runs like this: (§2)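 Kinase inhibition was tested by radiometric "Hotspot" profiling at a contract laboratory with 10 μM ATP.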
Test [25] has as its target Polyamine deacetylase HDAC10 (Homo sapiens, UniProt Q969S8). Put plainly: Inhibition of human HDAC10 using fluorogenic peptide from p53 residues 379 to 382 as substrate in presence of ATP. Summed up: as §1
Test [26] concerns the target Histone deacetylase 8 (Homo sapiens, UniProt Q9BY41). As to the kind of experiment: Inhibition of C-terminal His tagged human recombinant HDAC8 (1 to 377 residues) expressed in Baculovirus infected insect cells in presence of ATP. Summed up: as §1
For test [27], the target named is Histone deacetylase 9 (Homo sapiens, UniProt Q9UKV0). Put plainly: Inhibition of HDAC9 (unknown origin) in presence of ATP. Summed up:
as §1

In test [28] the target is T3, Tyrosine-protein kinase JAK3 (Homo sapiens, UniProt P52333).
T3 sequence (P52333 whole entry): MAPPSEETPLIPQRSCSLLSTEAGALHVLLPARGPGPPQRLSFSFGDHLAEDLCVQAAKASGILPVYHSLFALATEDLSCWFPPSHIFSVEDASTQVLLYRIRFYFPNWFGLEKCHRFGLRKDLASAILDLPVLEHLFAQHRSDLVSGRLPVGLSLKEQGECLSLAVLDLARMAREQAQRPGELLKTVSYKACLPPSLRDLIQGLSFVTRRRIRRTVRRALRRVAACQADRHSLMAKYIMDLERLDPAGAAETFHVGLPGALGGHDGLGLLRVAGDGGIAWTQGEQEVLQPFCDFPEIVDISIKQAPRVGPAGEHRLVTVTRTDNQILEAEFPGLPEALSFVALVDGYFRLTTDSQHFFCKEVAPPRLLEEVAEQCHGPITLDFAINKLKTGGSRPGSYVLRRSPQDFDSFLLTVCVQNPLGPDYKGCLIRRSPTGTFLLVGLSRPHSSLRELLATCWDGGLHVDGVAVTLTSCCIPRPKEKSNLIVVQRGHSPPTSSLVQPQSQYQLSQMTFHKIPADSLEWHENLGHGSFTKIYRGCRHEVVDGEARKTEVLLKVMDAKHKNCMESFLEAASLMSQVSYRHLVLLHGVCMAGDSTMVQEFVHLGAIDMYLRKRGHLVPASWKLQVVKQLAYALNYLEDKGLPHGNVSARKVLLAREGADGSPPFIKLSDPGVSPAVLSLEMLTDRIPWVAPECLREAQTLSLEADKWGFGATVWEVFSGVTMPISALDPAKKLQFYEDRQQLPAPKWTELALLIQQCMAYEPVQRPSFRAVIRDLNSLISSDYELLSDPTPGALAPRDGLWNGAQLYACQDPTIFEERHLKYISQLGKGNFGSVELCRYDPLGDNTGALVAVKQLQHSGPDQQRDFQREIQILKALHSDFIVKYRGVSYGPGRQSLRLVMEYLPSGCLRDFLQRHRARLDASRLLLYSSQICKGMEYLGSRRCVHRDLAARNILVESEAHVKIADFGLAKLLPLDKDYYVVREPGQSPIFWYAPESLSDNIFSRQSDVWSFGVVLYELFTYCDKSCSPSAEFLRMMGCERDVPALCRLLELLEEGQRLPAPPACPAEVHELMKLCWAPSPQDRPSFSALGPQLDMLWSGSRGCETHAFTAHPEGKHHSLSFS
As to the kind of experiment: Inhibition of human JAK3 using GEEEEYFELVKKKK as substrate in presence of [gamma-33P]-ATP. In short, it runs like this: as §2

The target in test [29] is Tyrosine-protein kinase JAK1 (Homo sapiens, UniProt P23458). Put plainly: Inhibition of human JAK1 using poly[Glu:Tyr] as substrate in presence of [gamma-33P]-ATP. Summed up:
as §2

Test [30] addresses Histone deacetylase 2 (Homo sapiens, UniProt Q92769). Put plainly: Inhibition of C-terminal GST tagged human recombinant HDAC2 (1 to 488 residues) expressed in Baculovirus infected insect cells in presence of ATP. Summed up:
as §1

T1 sequence (O60674 whole entry, the tested form may be a part): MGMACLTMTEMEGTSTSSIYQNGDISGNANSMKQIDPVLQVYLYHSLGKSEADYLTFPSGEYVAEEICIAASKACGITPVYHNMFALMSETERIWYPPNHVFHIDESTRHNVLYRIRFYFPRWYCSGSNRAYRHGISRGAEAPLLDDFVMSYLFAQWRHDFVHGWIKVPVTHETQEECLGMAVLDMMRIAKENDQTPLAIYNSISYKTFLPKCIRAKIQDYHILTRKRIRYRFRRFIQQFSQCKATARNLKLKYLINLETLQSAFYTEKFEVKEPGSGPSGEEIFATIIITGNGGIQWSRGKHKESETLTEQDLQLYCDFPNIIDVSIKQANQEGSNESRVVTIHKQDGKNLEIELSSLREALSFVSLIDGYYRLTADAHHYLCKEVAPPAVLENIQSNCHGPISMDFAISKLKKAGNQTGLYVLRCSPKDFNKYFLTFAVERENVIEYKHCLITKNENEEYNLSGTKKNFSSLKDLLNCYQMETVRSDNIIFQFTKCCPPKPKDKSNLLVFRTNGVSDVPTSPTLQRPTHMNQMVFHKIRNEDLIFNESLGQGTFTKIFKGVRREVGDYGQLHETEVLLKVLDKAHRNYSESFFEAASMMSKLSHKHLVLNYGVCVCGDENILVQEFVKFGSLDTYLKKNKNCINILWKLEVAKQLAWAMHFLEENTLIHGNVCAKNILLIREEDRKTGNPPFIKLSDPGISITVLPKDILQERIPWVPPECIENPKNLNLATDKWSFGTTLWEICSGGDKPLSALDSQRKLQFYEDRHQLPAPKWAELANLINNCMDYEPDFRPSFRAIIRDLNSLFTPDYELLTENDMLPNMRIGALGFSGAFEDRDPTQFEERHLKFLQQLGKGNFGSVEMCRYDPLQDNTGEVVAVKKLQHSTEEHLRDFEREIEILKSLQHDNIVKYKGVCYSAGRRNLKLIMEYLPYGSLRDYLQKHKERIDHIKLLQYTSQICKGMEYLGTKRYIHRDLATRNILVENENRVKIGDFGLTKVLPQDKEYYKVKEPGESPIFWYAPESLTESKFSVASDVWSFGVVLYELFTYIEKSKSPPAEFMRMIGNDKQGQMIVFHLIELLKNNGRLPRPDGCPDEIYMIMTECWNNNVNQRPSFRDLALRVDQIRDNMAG
Sequence of Histone deacetylase 4 (Homo sapiens) (P56524 whole entry, the tested form may be a part): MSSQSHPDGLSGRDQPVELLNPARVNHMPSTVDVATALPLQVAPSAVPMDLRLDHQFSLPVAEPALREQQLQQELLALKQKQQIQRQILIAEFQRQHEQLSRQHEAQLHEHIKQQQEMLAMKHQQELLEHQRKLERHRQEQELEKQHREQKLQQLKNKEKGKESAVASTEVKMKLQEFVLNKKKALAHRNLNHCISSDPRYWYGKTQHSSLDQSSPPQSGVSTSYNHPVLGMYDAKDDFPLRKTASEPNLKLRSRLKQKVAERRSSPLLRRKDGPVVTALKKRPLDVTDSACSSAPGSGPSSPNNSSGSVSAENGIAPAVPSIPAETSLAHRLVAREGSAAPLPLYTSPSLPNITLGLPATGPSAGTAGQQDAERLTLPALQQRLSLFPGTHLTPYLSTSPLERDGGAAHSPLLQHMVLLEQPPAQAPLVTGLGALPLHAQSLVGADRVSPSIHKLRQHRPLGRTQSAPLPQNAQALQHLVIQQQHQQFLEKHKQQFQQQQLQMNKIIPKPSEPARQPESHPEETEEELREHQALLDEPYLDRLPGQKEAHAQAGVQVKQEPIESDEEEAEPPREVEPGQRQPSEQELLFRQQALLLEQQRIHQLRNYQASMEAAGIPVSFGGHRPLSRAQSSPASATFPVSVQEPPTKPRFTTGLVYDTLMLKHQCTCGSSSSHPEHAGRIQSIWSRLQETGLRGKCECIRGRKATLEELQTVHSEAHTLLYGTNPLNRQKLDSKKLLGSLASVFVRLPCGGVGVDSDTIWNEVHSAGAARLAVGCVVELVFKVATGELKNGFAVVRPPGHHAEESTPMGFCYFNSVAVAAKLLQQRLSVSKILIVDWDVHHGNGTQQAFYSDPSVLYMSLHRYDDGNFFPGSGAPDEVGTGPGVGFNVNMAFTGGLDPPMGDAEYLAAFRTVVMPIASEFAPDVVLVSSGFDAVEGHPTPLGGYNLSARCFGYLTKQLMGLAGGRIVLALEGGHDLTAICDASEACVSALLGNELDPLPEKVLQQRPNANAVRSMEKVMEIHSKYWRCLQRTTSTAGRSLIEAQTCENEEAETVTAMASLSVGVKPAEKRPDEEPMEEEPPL
Sequence of Polyamine deacetylase HDAC10 (Q969S8 whole entry, the tested form may be a part): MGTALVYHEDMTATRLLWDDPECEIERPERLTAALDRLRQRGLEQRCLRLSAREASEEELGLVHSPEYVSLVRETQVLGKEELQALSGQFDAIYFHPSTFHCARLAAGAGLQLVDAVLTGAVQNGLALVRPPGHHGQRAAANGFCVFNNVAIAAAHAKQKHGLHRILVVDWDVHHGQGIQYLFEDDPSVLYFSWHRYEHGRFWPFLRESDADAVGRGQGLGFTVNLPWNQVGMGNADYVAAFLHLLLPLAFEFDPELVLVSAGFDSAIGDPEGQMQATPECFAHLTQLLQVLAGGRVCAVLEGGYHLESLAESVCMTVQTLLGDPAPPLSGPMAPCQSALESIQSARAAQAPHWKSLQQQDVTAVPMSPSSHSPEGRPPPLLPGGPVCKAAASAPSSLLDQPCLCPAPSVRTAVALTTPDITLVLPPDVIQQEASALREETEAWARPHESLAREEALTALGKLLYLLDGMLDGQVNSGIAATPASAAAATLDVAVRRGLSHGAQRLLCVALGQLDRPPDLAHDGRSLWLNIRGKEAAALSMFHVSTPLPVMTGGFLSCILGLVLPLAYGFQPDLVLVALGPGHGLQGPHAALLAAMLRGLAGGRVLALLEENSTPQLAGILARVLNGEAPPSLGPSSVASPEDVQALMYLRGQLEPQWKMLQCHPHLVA

In test [1], `O=C(CCCCCCOc1ccc2cc1COC/C=C/COCc1cccc(c1)-c1ccnc(n1)N2)NO` displayed an Activity of 47%. Further, the IC50 in test [2] was 940 nM; in test [3] it was 2110 nM; in [4] it was 4000 nM; in test [5], 2070 nM; in [6] it was 1190 nM.
Regarding `N#CC[C@H](C1CCCC1)n1cc(-c2ncnc3[nH]ccc23)cn1` [RUXOLITINIB], the Activity in test [7] came out at 74%; in test [8], 52%; in test [9], 59%; in [10] it was 73%.
Regarding `O=C(/C=C/c1ccc(NCCCn2cc(-c3ncnc4[nH]ccc34)cn2)cc1)NO`, the Kd in [11] turned out to be 200 nM. Besides, the IC50 was 14400 nM in test [12]; 148 nM in test [13]; 2650 nM in test [14]; over 4000 nM in test [2]; over 10000 nM in test [4]; 13300 nM in [15]. In addition, the IC50 in [16] was 25300 nM; in test [6], over 4000 nM; in test [17], 17000 nM; in test [18] it was 502 nM.
Take `CC(CCCCCC(=O)NO)n1cc(-c2ncnc3[nH]ccc23)cn1` (stereo unspecified): the IC50 in test [19] came out at 24 nM; in test [20] it was 7400 nM; in test [13], 1 nM; in test [14], 6 nM; in test [24] it was 144 nM; in test [25], 31 nM. Further, the IC50 stood at 310 nM in [26]; 8500 nM in test [27]; 436 nM in test [28]; 65 nM in test [18]; 11 nM in test [29]; 47 nM in [30]. For the same molecule, the inhibition in test [21] came out at 33%; in [22], 8%; in test [23] it was 40%.

What is called IC50 is the concentration that inhibits the measured activity by half. One may read the inhibition as the relative decrease from the control value, in per cent.
